Measurements published in ChEMBL document CHEMBL3244414, “Structure-activity relationships among the O-acyl derivatives of leucomycin. Correlation of minimal inhibitory concentrations with binding to Escherichia coli ribosomes” (J Med Chem, 1977).
≈ marks a conversion by molar mass, not a printed value.

How the values were obtained:
[1] = test system: Staphylococcus aureus; experiment: Antimicrobial activity against Staphylococcus aureus ATCC 6538P by agar dilution method; assay type: functional; settings: Staphylococcus aureus, ATCC 6538P; read-out: MIC
Summary of the method: (§1)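 Read-out is the minimal inhibitory concentration, found by agar dilution against the named strain.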

[2] = test system: Bacillus spizizenii; experiment: Antimicrobial activity against Bacillus subtilis ATCC 6633 by agar dilution method; assay type: functional; settings: Bacillus spizizenii, ATCC 6633; read-out: MIC; summary of the method: as §1
[3] = test system: Klebsiella pneumoniae; experiment: Antimicrobial activity against Klebsiella pneumoniae ATCC 10031 by agar dilution method; assay type: functional; settings: Klebsiella pneumoniae, ATCC 10031; read-out: MIC; summary of the method: as §1
[4] = molecular target: Bacterial 70S ribosome (Bacteria) (UniProt P0A7V0+P60723+P0AG67+P0A7R5+P0A7R9+P0A7S3+P0A7S9+P0AG59+P0ADZ4+P0A7T3+P0AG63+P0A7T7+P0A7U3+P0A7U7+P68679+P0A7V3+P0A7V8+P0A7W1+P02358+P02359+P0A7W7+P0A7X3+P0A7J3+P0A7J7+P0AA10+P0ADY3+P02413+P0ADY7+P0AG44+P0C018+P0A7K6+P0A7L0+P0A7L3+P0AG48+P61175+P0ADZ0+P60624+P68919+P0A7L8+P0A7M2+P0A7M6+P60422+P0AG51+P0A7N1+P0A7M9+P0A7N4+P0A7N9+P0A7P5+P0A7Q1+Q2EEQ2+P0A7Q6+P60438+P62399+P0AG55+P0A7K2); experiment: (§2) Displacement of [14C]erythromycin from Escherichia coli ribosomes after 30 mins by scintillation spectrometer analysis
Summary of the method: (§3)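 NH4Cl-washed E. coli ribosomes with [14C]erythromycin A and varied competitor concentrations in 0.01 M Tris-HCl pH 7.2, 0.1 M KCl, 0.004 M MgCl2, 0.01 M NH4Cl. Incubated 30 min at 24 °C, stopped by dilution in cold Tris/KCl/MgCl2 buffer, membrane-filtered, washed three times, dried, scintillation counted. Reports the concentration giving 50% inhibition of binding.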

[5] = molecular target: Bacterial 70S ribosome; experiment: as §2; summary of the method: as §3

In the case of `CC[C@H]1OC(=O)[C@H](C)[C@@H](O[C@H]2C[C@@](C)(OC)[C@@H](O)[C@H](C)O2)[C@H](C)[C@@H](O[C@@H]2O[C@H](C)C[C@H](N(C)C)[C@H]2O)[C@](C)(O)C[C@@H](C)C(=O)[C@H](C)[C@@H](O)[C@]1(C)O` [ERYTHROMYCIN], the MIC [1] is reported as 0.4 µg/mL (≈ 0.545 µM), the MIC [2] is reported as 0.2 µg/mL (≈ 0.273 µM) and the MIC [3] is reported as 6.3 µg/mL (≈ 8.58 µM). It also gave a pK50 [4] of 6.1 and an IC50 [5] of 0.75 µM.
`CO[C@@H]1[C@@H](O[C@@H]2O[C@H](C)[C@@H](O[C@H]3C[C@@](C)(O)[C@@H](OC(=O)CC(C)C)[C@H](C)O3)[C@H](N(C)C)[C@H]2OC(C)=O)[C@@H](CC=O)C[C@@H](C)[C@@H](OC(C)=O)/C=C/C=C/C[C@@H](C)OC(=O)C[C@H]1OC(C)=O` gave an MIC [1] of 1.6 µg/mL (≈ 1.75 µM), an MIC [2] of 1.6 µg/mL (≈ 1.75 µM) and an MIC [3] of 100 µg/mL (≈ 110 µM). It also gave a pK50 [4] of 4.7 and an IC50 [5] of 21.4 µM.
`CCCC(=O)O[C@H]1[C@H](C)O[C@@H](O[C@H]2[C@H](N(C)C)[C@@H](OC(C)=O)[C@H](O[C@H]3[C@@H](CC=O)C[C@@H](C)[C@@H](O)/C=C/C=C/C[C@@H](C)OC(=O)C[C@@H](O)[C@@H]3OC)O[C@@H]2C)C[C@@]1(C)O` was tested, and the MIC [1] was 1.6 µg/mL (≈ 1.97 µM), the MIC [2] was 0.8 µg/mL (≈ 0.983 µM) and the MIC [3] was 12.5 µg/mL (≈ 15.4 µM). The pK50 [4] was 4.8 and the IC50 [5] was 14.8 µM.
`CO[C@@H]1[C@@H](O[C@@H]2O[C@H](C)[C@@H](O[C@H]3C[C@@](C)(O)[C@@H](OC(=O)CC(C)C)[C@H](C)O3)[C@H](N(C)C)[C@H]2O)[C@@H](CC=O)C[C@@H](C)[C@@H](OC(C)=O)/C=C/C=C/C[C@@H](C)OC(=O)C[C@H]1O` gave an MIC [1] of 1.6 µg/mL (≈ 1.93 µM), an MIC [2] of 0.8 µg/mL (≈ 0.966 µM) and an MIC [3] of 50 µg/mL (≈ 60.4 µM). It also gave a pK50 [4] of 6 and an IC50 [5] of 1.1 µM.
`CO[C@@H]1[C@@H](O[C@@H]2O[C@H](C)[C@@H](O[C@H]3C[C@@](C)(O)[C@@H](OC(=O)CC(C)C)[C@H](C)O3)[C@H](N(C)C)[C@H]2OC(=O)CCC(=O)O)[C@@H](CC=O)C[C@@H](C)[C@@H](O)/C=C/C=C/C[C@@H](C)OC(=O)C[C@H]1OC(C)=O` showed an MIC [1] of 1.6 µg/mL (≈ 1.72 µM), an MIC [2] of 1.6 µg/mL (≈ 1.72 µM) and an MIC [3] of 25 µg/mL (≈ 26.9 µM). The pK50 [4] was 5.5 and the IC50 [5] was 3.5 µM.
For `CO[C@@H]1[C@@H](O[C@@H]2O[C@H](C)[C@@H](O[C@H]3C[C@@](C)(O)[C@@H](OC(=O)CC(C)C)[C@H](C)O3)[C@H](N(C)C)[C@H]2O)[C@@H](CC=O)C[C@@H](C)[C@@H](OC(C)=O)/C=C/C=C/C[C@@H](C)OC(=O)C[C@H]1OC(C)=O`, the MIC [1] was 1.6 µg/mL (≈ 1.84 µM), the MIC [2] was 1.6 µg/mL (≈ 1.84 µM) and the MIC [3] was 50 µg/mL (≈ 57.5 µM). For the same molecule, the pK50 [4] was 5.9 and the IC50 [5] was 1.3 µM.
`CO[C@@H]1[C@@H](O[C@@H]2O[C@H](C)[C@@H](O[C@H]3C[C@@](C)(O)[C@@H](OC(C)=O)[C@H](C)O3)[C@H](N(C)C)[C@H]2O)[C@@H](CC=O)C[C@@H](C)[C@@H](O)/C=C/C=C/C[C@@H](C)OC(=O)C[C@H]1OC(C)=O` showed an MIC [1] of 3.1 µg/mL (≈ 3.94 µM), an MIC [2] of 6.3 µg/mL (≈ 8.02 µM) and an MIC [3] of 100 µg/mL (≈ 127 µM). It also gave a pK50 [4] of 5.2 and an IC50 [5] of 6.7 µM.
For `CO[C@@H]1[C@@H](O[C@@H]2O[C@H](C)[C@@H](O[C@H]3C[C@@](C)(O)[C@@H](O)[C@H](C)O3)[C@H](N(C)C)[C@H]2O)[C@@H](CC=O)C[C@@H](C)[C@@H](O)/C=C/C=C/C[C@@H](C)OC(=O)C[C@H]1OC(C)=O`, the MIC [1] was 12.5 µg/mL (≈ 16.8 µM), the MIC [2] was 6.3 µg/mL (≈ 8.47 µM) and the MIC [3] was 100 µg/mL (≈ 134 µM). It also gave a pK50 [4] of 5 and an IC50 [5] of 10.7 µM.
`CCCC(=O)O[C@H]1[C@H](C)O[C@@H](O[C@H]2[C@H](N(C)C)[C@@H](OC(=O)CC)[C@H](O[C@H]3[C@@H](CC=O)C[C@@H](C)[C@@H](O)/C=C/C=C/C[C@@H](C)OC(=O)C[C@@H](OC(C)=O)[C@@H]3OC)O[C@@H]2C)C[C@@]1(C)O` showed an MIC [1] of 1.6 µg/mL (≈ 1.84 µM), an MIC [2] of 0.8 µg/mL (≈ 0.919 µM) and an MIC [3] of 25 µg/mL (≈ 28.7 µM). The pK50 [4] was 4.8 and the IC50 [5] was 17.8 µM.
`CO[C@@H]1[C@@H](O[C@@H]2O[C@H](C)[C@@H](O[C@H]3C[C@@](C)(O)[C@@H](OC(=O)CC(C)C)[C@H](C)O3)[C@H](N(C)C)[C@H]2O)[C@@H](CC=O)C[C@@H](C)[C@@H](OC(=O)C(Cl)Cl)/C=C/C=C/C[C@@H](C)OC(=O)C[C@H]1OC(C)=O` gave an MIC [1] of 1.6 µg/mL (≈ 1.7 µM), an MIC [2] of 0.8 µg/mL (≈ 0.852 µM) and an MIC [3] of 50 µg/mL (≈ 53.3 µM). It also gave a pK50 [4] of 5.9 and an IC50 [5] of 1.4 µM.
In the case of `CCCC(=O)O[C@H]1[C@H](C)O[C@@H](O[C@H]2[C@H](N(C)C)[C@@H](OC(=O)CCCC(=O)O)[C@H](O[C@H]3[C@@H](CC=O)C[C@@H](C)[C@@H](O)/C=C/C=C/C[C@@H](C)OC(=O)C[C@@H](O)[C@@H]3OC)O[C@@H]2C)C[C@@]1(C)O`, the MIC [1] is reported as 0.8 µg/mL (≈ 0.903 µM), the MIC [2] is reported as 0.8 µg/mL (≈ 0.903 µM) and the MIC [3] is reported as 25 µg/mL (≈ 28.2 µM). For the same molecule, the pK50 [4] was 5 and the IC50 [5] was 9.3 µM.
`CCCC(=O)O[C@H]1[C@H](C)O[C@@H](O[C@H]2[C@H](N(C)C)[C@@H](O)[C@H](O[C@H]3[C@@H](CC=O)C[C@@H](C)[C@@H](OC(C)=O)/C=C/C=C/C[C@@H](C)OC(=O)C[C@@H](OC(C)=O)[C@@H]3OC)O[C@@H]2C)C[C@@]1(C)O` gave an MIC [1] of 1.6 µg/mL (≈ 1.87 µM), an MIC [2] of 0.8 µg/mL (≈ 0.935 µM) and an MIC [3] of 100 µg/mL (≈ 117 µM). For the same molecule, the pK50 [4] was 5.7 and the IC50 [5] was 2.2 µM.
`CO[C@@H]1[C@@H](O[C@@H]2O[C@H](C)[C@@H](O[C@H]3C[C@@](C)(O)[C@@H](OC(=O)CC(C)C)[C@H](C)O3)[C@H](N(C)C)[C@H]2O)[C@@H](CC=O)C[C@@H](C)[C@@H](OC(=O)CCl)/C=C/C=C/C[C@@H](C)OC(=O)C[C@H]1OC(C)=O` gave an MIC [1] of 0.8 µg/mL (≈ 0.884 µM), an MIC [2] of 0.4 µg/mL (≈ 0.442 µM) and an MIC [3] of 50 µg/mL (≈ 55.3 µM). For the same molecule, the pK50 [4] was 5.8 and the IC50 [5] was 1.7 µM.
For `CCCC(=O)O[C@H]1/C=C/C=C/C[C@@H](C)OC(=O)C[C@@H](OC(C)=O)[C@H](OC)[C@@H](O[C@@H]2O[C@H](C)[C@@H](O[C@H]3C[C@@](C)(O)[C@@H](OC(=O)CC(C)C)[C@H](C)O3)[C@H](N(C)C)[C@H]2O)[C@@H](CC=O)C[C@H]1C`, the MIC [1] was 3.1 µg/mL (≈ 3.45 µM), the MIC [2] was 1.6 µg/mL (≈ 1.78 µM) and the MIC [3] was 100 µg/mL (≈ 111 µM). The pK50 [4] was 5.7 and the IC50 [5] was 1.9 µM.
Work on `CCCC(=O)O[C@H]1[C@H](C)O[C@@H](O[C@H]2[C@H](N(C)C)[C@@H](OC(C)=O)[C@H](O[C@H]3[C@@H](CC=O)C[C@@H](C)[C@@H](O)/C=C/C=C/C[C@@H](C)OC(=O)C[C@@H](OC(C)=O)[C@@H]3OC)O[C@@H]2C)C[C@@]1(C)O` yielded an MIC [1] of 0.8 µg/mL (≈ 0.935 µM), an MIC [2] of 0.8 µg/mL (≈ 0.935 µM) and an MIC [3] of 100 µg/mL (≈ 117 µM). The pK50 [4] was 4.7 and the IC50 [5] was 20.9 µM.
`CO[C@@H]1[C@@H](O[C@@H]2O[C@H](C)[C@@H](O[C@H]3C[C@@](C)(O)[C@@H](O)[C@H](C)O3)[C@H](N(C)C)[C@H]2O)[C@@H](CC=O)C[C@@H](C)[C@@H](OC(C)=O)/C=C/C=C/C[C@@H](C)OC(=O)C[C@H]1OC(C)=O` showed an MIC [1] of 3.1 µg/mL (≈ 3.94 µM), an MIC [2] of 1.6 µg/mL (≈ 2.04 µM) and an MIC [3] of 50 µg/mL (≈ 63.6 µM). The pK50 [4] was 5.2 and the IC50 [5] was 6.3 µM.
`CCCC(=O)O[C@H]1[C@H](C)O[C@@H](O[C@H]2[C@H](N(C)C)[C@@H](OC(=O)CCC(=O)O)[C@H](O[C@H]3[C@@H](CC=O)C[C@@H](C)[C@@H](OC(C)=O)/C=C/C=C/C[C@@H](C)OC(=O)C[C@@H](O)[C@@H]3OC)O[C@@H]2C)C[C@@]1(C)O` was tested, and the MIC [1] was 1.6 µg/mL (≈ 1.75 µM), the MIC [2] was 1.6 µg/mL (≈ 1.75 µM) and the MIC [3] was 25 µg/mL (≈ 27.4 µM). For the same molecule, the pK50 [4] was 5.5 and the IC50 [5] was 3.3 µM.
For `CO[C@@H]1[C@@H](O[C@@H]2O[C@H](C)[C@@H](O[C@H]3C[C@@](C)(O)[C@@H](OC(=O)CC(C)C)[C@H](C)O3)[C@H](N(C)C)[C@H]2O)[C@@H](CC=O)C[C@@H](C)[C@@H](OC(=O)CCC(=O)O)/C=C/C=C/C[C@@H](C)OC(=O)C[C@H]1OC(C)=O`, the MIC [1] was 3.1 µg/mL (≈ 3.34 µM), the MIC [2] was 3.1 µg/mL (≈ 3.34 µM) and the MIC [3] was 100 µg/mL (≈ 108 µM). It also gave a pK50 [4] of 5.5 and an IC50 [5] of 3.4 µM.
